Here are results for 23 compounds from ChEMBL document CHEMBL1121527, “Heterocyclic analogues of the antihypertensive beta-adrenergic blocking agent (S)-2-[3-(ter-butylamino)-2-hydroxypropoxy]-3-cyanopyridine” (1980).

Test [1] relates to Rattus norvegicus. In words: Tested for maximum fall in mean arterial pressure in Spontaneously hypertensive rats after peroral administration by using 1% methyl cellulose as vehicle at 5 mg/kg. In kind it is functional. As to conditions: route oral.
Test [2] relates to Rattus norvegicus. The test is described as follows: Tested for maximum fall in mean arterial pressure in Spontaneously hypertensive rats after peroral administration by using 1% methyl cellulose as vehicle at 20 mg/kg. It counts as functional. The conditions noted are these: route oral.
For test [3], the system named is Rattus norvegicus. In words: Tested for maximum fall in mean arterial pressure in Spontaneously hypertensive rats after peroral administration by using 1% methyl cellulose as vehicle at 1.25 mg/kg. In kind it is functional. As to conditions: route oral.
The subject of test [4] is Rattus norvegicus. The test is described as follows: Comparative effect on Maximum fall in mean arterial pressure of spontaneously hypertensive rat at the dose 0.312 mg/kg per os. It counts as functional, Artery.
The subject of test [5] is Canis familiaris. The test is described as follows: Beta adrenergic blockade activity was measured in anesthetized dogs by blockade of isoproterenol induced tachycardia after iv administration. As to conditions: Canis lupus familiaris. In kind it is functional. The procedure, abridged: (§1)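 Mongrel dogs of either sex (8–13 kg) anesthetized with vinbarbital 50 mg/kg iv. Vagi cut, trachea cannulated, with artificial respiration only if required. Blood pressure recorded via femoral artery catheter and heart rate from the pressure pulse. Drugs given through a femoral vein catheter. Isoproterenol challenge at 0.5 μg/kg iv; the resulting hypotension and tachycardia were computed.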

Test [6] has as its system Canis familiaris. The test is described as follows: Beta adrenergic blockade activity was measured in anesthetized dogs by blockade of isoproterenol induced hypotension after iv administration. In kind it is functional. The conditions noted are these: Canis lupus familiaris. Put shortly: as §1
For test [7], the system named is Rattus norvegicus. In words: Comparative effect on Maximum fall in mean arterial pressure of spontaneously hypertensive rat at the dose 1.25 mg/kg per os. In kind it is functional, Artery.
Test [8] has as its system Rattus norvegicus. The test is described as follows: Comparative effect on Maximum fall in mean arterial pressure of spontaneously hypertensive rat at the dose 0.625 mg/kg per os. In kind it is functional, Artery.
For test [9], the system named is Canis familiaris. The test is described as follows: Tested for increase in iliac blood flow was measured in anesthetized dogs before timolol administered intra arterially at dose […]. In kind it is functional, Canis lupus familiaris, Artery. The procedure, abridged: (§2)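 Adult mongrel dogs of either sex (8–13 kg) under vinbarbital 50 mg/kg iv, with vagi cut and trachea cannulated. Carotid arterial pressure recorded. A 3.0 mm flow transducer on the right iliac artery. Intraarterial injections via a left femoral catheter tipped at the iliac bifurcation. Isoproterenol 0.4 μg ia given before and after timolol (320, 800 or 2000 μg/kg iv) to check β-blockade.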

The subject of test [10] is Canis familiaris. The test is described as follows: Tested for increase in iliac blood flow was measured in anesthetized dogs after timolol administered intravenous at dose 2000 mg/kg. In kind it is functional, Canis lupus familiaris, Artery. Put shortly:
as §2

In test [11] the test system is Rattus norvegicus. The test is described as follows: Tested for maximum fall in mean arterial pressure in Spontaneously hypertensive rats after peroral administration by using 1% methyl cellulose as vehicle at 0.078 mg/kg. It counts as functional. The conditions noted are these: route oral.
Test [12] deals with Canis familiaris. The test is described as follows: Tested for increase in iliac blood flow was measured in anesthetized dogs after timolol administered intravenously at dose 800 µg/kg.
Test [13] concerns Canis familiaris. The test is described as follows: Tested for increase in iliac blood flow was measured in anesthetized dogs after timolol administered intravenous at dose 800 mg/kg. It counts as functional, Canis lupus familiaris, Artery. Put shortly: as §2
In test [14] the test system is Rattus norvegicus. In words: Tested for maximum fall in mean arterial pressure in Spontaneously hypertensive rats after peroral administration by using 1% methyl cellulose as vehicle at 0.312 mg/kg. It counts as functional. The conditions noted are these: route oral.
The test system of test [15] is Rattus norvegicus. In words: Tested for maximum fall in mean arterial pressure in Spontaneously hypertensive rats after peroral administration by using 1% methyl cellulose as vehicle at 80 mg/kg. As to conditions: route oral. In kind it is functional.
The subject of test [16] is Canis familiaris. The test is described as follows: Tested for increase in iliac blood flow was measured in anesthetized dogs before timolol administered intra arterially at dose 400 mg/kg.
Test [17] deals with Canis familiaris. In words: Tested for increase in iliac blood flow was measured in anesthetized dogs after timolol administered intravenous at dose 1600 mg/kg. It counts as functional, Canis lupus familiaris, Artery.

As a reminder, the ED50 is the midpoint of the dose-response relation.

Structures are written as SMILES. “And” between values parts separate entries of the source, which are not always exact repeats. Equal entries are not always repeated.

On to `CC(C)(C)NCC(O)COc1nsnc1C#N` (configuration not stated), for which the MAP in test [1] stood at 9 mmHg.

In turn, `Cc1nc(OC[C@@H](O)CNC(C)(C)C)c(C#N)s1` yielded an MAP in [2] of 21 mmHg.

Turning to `CCOC(=O)c1sc(-c2ccccc2)nc1OC[C@@H](O)CNC(C)(C)C`, the MAP in test [2] is 10 mmHg.

For `CC(C)(C)NCC(O)COc1ccsn1` (configuration not stated), the MAP in test [3] is recorded as 8 mmHg; in [1] it was 26 mmHg; in test [2], 22 mmHg.

For `CC(C)(C)NC[C@H](O)COc1nsnc1N1CCOCC1` [TIMOLOL], the MAP in test [4] is on record as 3 mmHg; in test [7], -1 mmHg; in test [8], 0 mmHg. Further, the ED50 in test [5] amounted to 2.4 µg/kg; in [6] it was 1.3 µg/kg.

`CC(C)(C)NCC(O)COc1nscc1C#N` (configuration not stated): the MAP in test [1] (5 mg/kg) was 27 mmHg and 9 mmHg; in test [2], 52 mmHg. Moreover, the 50% effective dose (ED50) is 28 µg/kg in test [5] and 27 µg/kg in test [6]. Moreover, the Activity amounted to 22 mL/min in test [9] and 20 mL/min in [10].

In test [2], `CCOC(=O)c1scnc1OCC(O)CNC(C)(C)C` (configuration not stated) gave an MAP of 9 mmHg.

Regarding `CC(C)(C)NC[C@H](O)COc1nc(-c2ccccc2)sc1C(N)=O`, the MAP in test [2] is listed as 15 mmHg.

Consider `Cc1sc(-c2ccncc2)nc1OC[C@@H](O)CNC(C)(C)C`, for which the MAP in [1] came to 8 mmHg; in test [2] it was 41 mmHg.

For `CC(C)NCC(O)COc1cccc2ccccc12` (configuration not stated) [PROPRANOLOL], the MAP in test [3] is on record as 12 mmHg; in test [1], 7 mmHg; in [2] it was 14 mmHg. Further, the ED50 was 51 µg/kg in test [5] and 19 µg/kg in test [6].

In turn, `Cc1nc(OC[C@@H](O)CNC(C)(C)C)c(C(N)=O)s1` gave an MAP in test [2] of 11 mmHg.

With `CC(C)(C)NCC(O)COc1ncccc1C#N` (configuration not stated), the MAP in [3] was determined as 47 mmHg; in test [11], 19 mmHg; in [14], 30 mmHg. Further, the ED50 was 1.5 µg/kg in [5] and 5.2 µg/kg in test [6]. The Activity was found to be 98 mL/min in [9], 38 mL/min in [12], 62 mL/min in test [13] and 90 mL/min in [10].

Take `CC(C)(C)NCC(O)COc1nc2ccncc2cc1C#N` (configuration not stated): the MAP in test [2] was 22 mmHg.

As to `CC(C)(C)NC[C@H](O)COc1nc(-c2ccccc2)sc1C#N`, the MAP in test [1] amounted to 11 mmHg; in test [15], 14 mmHg; in [2], 9 mmHg.

Turning to `CC(C)(C)NCC(O)COc1ncsc1C#N` (configuration not stated), the MAP in test [3] is 29 mmHg; in test [1], 42 mmHg; in [11] it was 11 mmHg; in test [14], 26 mmHg; in test [2] it was 37 mmHg. Also, the ED50 turned out to be 10 µg/kg in [5] and 30 µg/kg in test [6]. The same compound had an Activity in [9] of 125 mL/min.

Regarding `Cc1nc(OCC(O)CNC(C)(C)C)c(C(N)=O)s1` (racemic), the figures for the MAP in test [3], in test [1] and in test [2] were 22 mmHg, 30 mmHg and 23 mmHg, respectively.

With `NNc1nncc2ccccc12` [HYDRALAZINE], the Activity in test [9] turned out to be 66 mL/min; in test [16], 78 mL/min.

In turn, `CC(C)(C)NCC(O)COc1nccnc1C#N` (configuration not stated) had an MAP in [2] of 8 mmHg.

In turn, `CCOC(=O)c1sc(SC)nc1OCC(O)CNC(C)(C)C` (configuration not stated) returned an MAP in test [2] of 15 mmHg.

Turning to `CC(C)(C)NCC(O)COc1nscc1Br` (configuration not stated), the figures for the MAP in test [1] and in test [2] were 41 mmHg and 30 mmHg, respectively. Further, the ED50 in test [5] and in test [6] was 3 µg/kg each time. Moreover, the Activity in [9] turned out to be 31 mL/min; in [17], 33 mL/min.

In the case of `Cc1sc(-c2ccccc2)nc1OC[C@@H](O)CNC(C)(C)C`, the results for the MAP in test [15] and in test [2] were 12 mmHg and 17 mmHg, respectively.

With `CSc1nc(OCC(O)CNC(C)(C)C)c(C(N)=O)s1` (configuration not stated), in [2], the MAP stood at 11 mmHg.

Regarding `CC(C)(C)NCC(O)COc1nc2ncccc2cc1C#N` (configuration not stated), the MAP in [1] is 22 mmHg; in test [2], 28 mmHg. The same compound showed an Activity in test [9] of 0 mL/min.
